# Results of several laboratories.
# Each line is one published result; the experiments were not run side by side.
# Organism: Enterococcus faecium
SMILES,effect on,technique,strain,time,quantity,result
O=C(N[C@H](CO)[C@H](O)c1ccc([N+](=O)[O-])cc1)C(Cl)Cl,microbial growth,broth dilution,VRE,,MIC,3.9 µg/mL
O=C(O)COc1ccc(Oc2ccc(-c3noc(-c4ccc(O)cc4)n3)cc2)cc1,microbial growth,broth dilution,,24 h,MIC,> 32 µg/mL
CC1CCN(CCCN2/C(=C/c3cc[n+](C)c4ccccc34)Sc3ccccc32)CC1.[I-],microbial killing,,ATCC700221,,MBC,128 µg/mL
O=C(O)c1cccc(-n2c(/C=C/c3ccc(F)c(Cl)c3)nc3ccccc3c2=O)c1,microbial growth,broth dilution,NCTC7171,,MIC,> 128 µg/mL
O=C(Nc1ccc2c(c1)OC(F)(F)O2)Nc1ccc(Cl)c(C(F)(F)F)c1,microbial growth,,,,MIC,1 µM
CN(C)CCc1ccc(Oc2ccc(-c3noc(-c4ccc(O)cc4)n3)cc2)cc1,microbial growth,broth dilution,,24 h,MIC,4 µg/mL
O=c1c2cnccc2nc(/C=C/c2ccc(Cl)cc2)n1-c1cccc(O)c1,microbial growth,broth dilution,NCTC7171,,MIC,> 128 µg/mL
Cc1cc(/C=C2\Sc3ccccc3N2CCCN2CCC(C)CC2)c2ccccc2[n+]1C.[I-],microbial killing,,ATCC700221,,MBC,> 64 µg/mL
CC(=O)OCc1cccc(-n2c(/C=C/c3ccc(C#N)cc3)nc3ccccc3c2=O)c1,microbial growth,broth dilution,NCTC7171,,MIC,> 128 µg/mL
O=C(O)CCc1ccc(Oc2ccc(-c3noc(-c4ccc(O)cc4)n3)cc2)cc1,microbial growth,broth dilution,,24 h,MIC,> 32 µg/mL
CNC(=O)c1cc(Oc2ccc(NC(=O)Nc3ccc(Cl)c(C(F)(F)F)c3)cc2)ccn1,microbial growth,,,,MIC,> 100 µM
